Laboratory results reported in ChEMBL document CHEMBL4130613, “Identification and Proposed Relative and Absolute Configurations of Niphimycins C-E from the Marine-Derived Streptomyces sp. IMB7-145 by Genomic Analysis” (J Nat Prod, 2018).
Converted amounts (≈) assume the structure as drawn. The source made the active and inactive calls. The rule behind the calls is not given here.

How the values were obtained:
[1] = test system: Staphylococcus epidermidis; experiment: Antibacterial activity against methicillin-resistant Staphylococcus epidermidis 12-8 after 18 hrs by agar dilution method; format: functional
Providencia rettgeri = experiment: Antibacterial activity against Providencia rettgeri ATCC 31052 after 18 hrs by agar dilution method; format: functional; settings: ATCC 31052, 18 h
Escherichia coli [2] = experiment: Antibacterial activity against extended-spectrum beta-lactamase-negative Escherichia coli 12-14 after 18 hrs by agar dilution method; format: functional; settings: 12-14, 18 h
[3] = test system: Stenotrophomonas maltophilia; experiment: Antibacterial activity against Stenotrophomonas maltophilia ATCC 13636 after 18 hrs by agar dilution method; format: functional; settings: ATCC 13636, 18 h
Enterobacter cloacae = experiment: Antibacterial activity against Enterobacter cloacae ATCC 43560 after 18 hrs by agar dilution method; format: functional; settings: ATCC 43560, 18 h
Klebsiella pneumoniae [4] = experiment: Antibacterial activity against extended-spectrum beta-lactamase-positive Klebsiella pneumoniae ATCC 700603 after 18 hrs by agar dilution method; format: functional; settings: Klebsiella pneumoniae, 700603, 18 h
Morganella morganii = experiment: Antibacterial activity against Morganella morganii ATCC 25830 after 18 hrs by agar dilution method; format: functional; settings: ATCC 25830, 18 h
Klebsiella pneumoniae [5] = experiment: Antibacterial activity against extended-spectrum beta-lactamase-negative Klebsiella pneumoniae 7 after 18 hrs by agar dilution method; format: functional; settings: Klebsiella pneumoniae, 7, 18 h
Staphylococcus aureus [6] = experiment: Antibacterial activity against methicillin-resistant Staphylococcus aureus 12-33 after 18 hrs by agar dilution method; format: functional
Escherichia coli [7] = experiment: Antibacterial activity against extended-spectrum beta-lactamase-negative Escherichia coli ATCC 25922 after 18 hrs by agar dilution method; format: functional; settings: ATCC 25922, 18 h
Candida albicans = experiment: Antifungal activity against Candida albicans ATCC 10231 after 18 hrs by agar dilution method; format: functional; settings: ATCC 10231, 18 h
Staphylococcus aureus [8] = experiment: Antibacterial activity against methicillin-resistant Staphylococcus aureus ATCC 33591 after 18 hrs by agar dilution method; format: functional
Proteus mirabilis = experiment: Antibacterial activity against Proteus mirabilis 12-6 after 18 hrs by agar dilution method; format: functional; settings: 12-6, 18 h
Klebsiella pneumoniae [9] = experiment: Antibacterial activity against NDM-1 positive Klebsiella pneumoniae ATCC BAA-2146 after 18 hrs by agar dilution method; format: functional; settings: ATCC BAA-2146, 18 h
Pseudomonas aeruginosa [10] = experiment: Antibacterial activity against Pseudomonas aeruginosa 12-16 after 18 hrs by agar dilution method; format: functional; settings: 12-16, 18 h
Escherichia coli [11] = experiment: Antibacterial activity against extended-spectrum beta-lactamase-negative Escherichia coli 1515 after 18 hrs by agar dilution method; format: functional; settings: Escherichia coli, 1515, 18 h
Serratia marcescens = experiment: Antibacterial activity against Serratia marcescens ATCC 21074 after 18 hrs by agar dilution method; format: functional; settings: ATCC 21074, 18 h
Enterococcus faecium [12] = experiment: Antibacterial activity against vancomycin-resistant Enterococcus faecium 12-1 after 18 hrs by agar dilution method; format: functional
Klebsiella pneumoniae [13] = experiment: Antibacterial activity against extended-spectrum beta-lactamase-positive Klebsiella pneumoniae 12-8 after 18 hrs by agar dilution method; format: functional; settings: 12-8, 18 h
HeLa = experiment: Cytotoxicity against human HeLa cells after 48 hrs by SRB assay; format: functional, cell-based
Summary of the method: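 HeLa human cervical carcinoma cells obtained from ATCC. Cytotoxicity was read by sulforhodamine B staining following an earlier published protocol, with doxorubicin hydrochloride as positive control. Values are reported as IC50.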

Escherichia coli [14] = experiment: Antibacterial activity against extended-spectrum beta-lactamase-positive Escherichia coli 12-15 after 18 hrs by agar dilution method; format: functional; settings: 12-15, 18 h
Citrobacter freundii = experiment: Antibacterial activity against Citrobacter freundii ATCC 43864 after 18 hrs by agar dilution method; format: functional; settings: ATCC 43864, 18 h
Enterococcus faecium [15] = experiment: Antibacterial activity against vancomycin-resistant Enterococcus faecium ATCC 700221 after 18 hrs by agar dilution method; format: functional
Proteus vulgaris = experiment: Antibacterial activity against Proteus vulgaris ATCC 29905 after 18 hrs by agar dilution method; format: functional; settings: ATCC 29905, 18 h
[16] = test system: Acinetobacter calcoaceticus; experiment: Antibacterial activity against Acinetobacter calcoaceticus ATCC 19606 after 18 hrs by agar dilution method; format: functional; settings: ATCC 19606, 18 h
Klebsiella pneumoniae [17] = experiment: Antibacterial activity against extended-spectrum beta-lactamase-negative Klebsiella pneumoniae 12-4 after 18 hrs by agar dilution method; format: functional; settings: 12-4, 18 h
Pseudomonas aeruginosa [18] = experiment: Antibacterial activity against Pseudomonas aeruginosa PAO1 after 18 hrs by agar dilution method; format: functional; settings: PAO1, 18 h
Enterococcus faecalis [19] = experiment: Antibacterial activity against vancomycin-resistant Enterococcus faecalis 09-9 after 18 hrs by agar dilution method; format: functional
Klebsiella aerogenes = experiment: Antibacterial activity against Enterobacter aerogenes ATCC 13048 after 18 hrs by agar dilution method; format: functional; settings: ATCC 13048, 18 h
Pseudomonas aeruginosa [20] = experiment: Antibacterial activity against Pseudomonas aeruginosa ATCC 27853 after 18 hrs by agar dilution method; format: functional; settings: ATCC 27853, 18 h
Enterococcus faecalis [21] = experiment: Antibacterial activity against vancomycin-resistant Enterococcus faecalis ATCC 51299 after 18 hrs by agar dilution method; format: functional

## CNC(=N)NCCC/C=C/CCC[C@H](C)C[C@H](C)[C@H]1OC(=O)[C@H](C)[C@H](O)/C=C/[C@H](C)[C@H](O)C[C@H](O)[C@H](C)[C@@H](O)CC[C@H](C)[C@H](O)CC(O)[C@H](O)[C@@H](O)C[C@H](O)C[C@@H](O)C[C@H](O)C[C@@H](O)[C@H](C)[C@H](O)/C=C/C=C/[C@@H]1C (stereo partly drawn)
[1]
  Activity: Active
Providencia rettgeri
  MIC: > 64 µg/mL
Escherichia coli [2]
  MIC: > 64 µg/mL
[3]
  MIC: > 64 µg/mL
Enterobacter cloacae
  MIC: > 64 µg/mL
Klebsiella pneumoniae [4]
  MIC: > 64 µg/mL
Morganella morganii
  MIC: > 64 µg/mL
Klebsiella pneumoniae [5]
  MIC: > 64 µg/mL
Staphylococcus aureus [6]
  Activity: Active
Escherichia coli [7]
  MIC: > 64 µg/mL
Candida albicans
  MIC: 8 to 32 µg/mL (≈ 7.56 to 30.2 µM)
Staphylococcus aureus [8]
  Activity: Active
Proteus mirabilis
  MIC: > 64 µg/mL
Klebsiella pneumoniae [9]
  MIC: > 64 µg/mL
Pseudomonas aeruginosa [10]
  MIC: > 64 µg/mL
Escherichia coli [11]
  MIC: > 64 µg/mL
Serratia marcescens
  MIC: > 64 µg/mL
Enterococcus faecium [12]
  Activity: Active
Klebsiella pneumoniae [13]
  MIC: > 64 µg/mL
HeLa
  IC50: > 10 µM
Escherichia coli [14]
  MIC: > 64 µg/mL
Citrobacter freundii
  MIC: > 64 µg/mL
Enterococcus faecium [15]
  Activity: Active
Proteus vulgaris
  MIC: > 64 µg/mL
[16]
  MIC: > 64 µg/mL
Klebsiella pneumoniae [17]
  MIC: > 64 µg/mL
Pseudomonas aeruginosa [18]
  MIC: > 64 µg/mL
Enterococcus faecalis [19]
  Activity: Active
Klebsiella aerogenes
  MIC: > 64 µg/mL
Pseudomonas aeruginosa [20]
  MIC: > 64 µg/mL
Enterococcus faecalis [21]
  Activity: Active

## CNC(=N)NCCC/C=C/CCC[C@H](C)C[C@H](C)[C@H]1OC(=O)[C@H](C)[C@H](O)/C=C/[C@H](C)[C@H](O)C[C@H](O)[C@H](C)[C@@H](O)CC[C@H](C)[C@H](O)C[C@]2(OC)O[C@H](C[C@@H](OC(=O)CC(=O)O)C[C@H](O)C[C@@H](O)[C@H](C)[C@H](O)/C=C/C=C/[C@@H]1C)C[C@H](O)[C@H]2O
[1]
  Activity: Active
Providencia rettgeri
  MIC: > 64 µg/mL
Escherichia coli [2]
  MIC: > 64 µg/mL
[3]
  MIC: > 64 µg/mL
Enterobacter cloacae
  MIC: > 64 µg/mL
Klebsiella pneumoniae [4]
  MIC: > 64 µg/mL
Morganella morganii
  MIC: > 64 µg/mL
Klebsiella pneumoniae [5]
  MIC: > 64 µg/mL
Staphylococcus aureus [6]
  Activity: Active
Escherichia coli [7]
  MIC: > 64 µg/mL
Candida albicans
  MIC: 8 to 32 µg/mL (≈ 6.92 to 27.7 µM)
Staphylococcus aureus [8]
  Activity: Active
Proteus mirabilis
  MIC: > 64 µg/mL
Klebsiella pneumoniae [9]
  MIC: > 64 µg/mL
Pseudomonas aeruginosa [10]
  MIC: > 64 µg/mL
Escherichia coli [11]
  MIC: > 64 µg/mL
Serratia marcescens
  MIC: > 64 µg/mL
Enterococcus faecium [12]
  Activity: Active
Klebsiella pneumoniae [13]
  MIC: > 64 µg/mL
HeLa
  IC50: 3 to 9 µM
Escherichia coli [14]
  MIC: > 64 µg/mL
Citrobacter freundii
  MIC: > 64 µg/mL
Enterococcus faecium [15]
  Activity: Active
Proteus vulgaris
  MIC: > 64 µg/mL
[16]
  MIC: > 64 µg/mL
Klebsiella pneumoniae [17]
  MIC: > 64 µg/mL
Pseudomonas aeruginosa [18]
  MIC: > 64 µg/mL
Enterococcus faecalis [19]
  Activity: Active
Klebsiella aerogenes
  MIC: > 64 µg/mL
Pseudomonas aeruginosa [20]
  MIC: > 64 µg/mL
Enterococcus faecalis [21]
  Activity: Active

## CNC(=N)NCCC/C=C/CCC[C@H](C)C[C@H](C)[C@H]1OC(=O)[C@H](C)[C@H](O)/C=C/[C@H](C)[C@H](O)C[C@H](O)[C@H](C)[C@@H](O)CC[C@H](C)[C@H](O)C[C@]2(O)O[C@H](C[C@@H](O)C[C@H](OC(=O)CC(=O)O)C[C@@H](O)[C@H](C)[C@H](O)/C=C/C=C/[C@@H]1C)C[C@H](OC(=O)CC(=O)O)[C@H]2O
[1]
  Activity: Active
Providencia rettgeri
  MIC: > 64 µg/mL
Escherichia coli [2]
  MIC: > 64 µg/mL
[3]
  MIC: > 64 µg/mL
Enterobacter cloacae
  MIC: > 64 µg/mL
Klebsiella pneumoniae [4]
  MIC: > 64 µg/mL
Morganella morganii
  MIC: > 64 µg/mL
Klebsiella pneumoniae [5]
  MIC: > 64 µg/mL
Staphylococcus aureus [6]
  Activity: Active
Escherichia coli [7]
  MIC: > 64 µg/mL
Candida albicans
  MIC: 8 to 32 µg/mL (≈ 6.51 to 26 µM)
Staphylococcus aureus [8]
  Activity: Active
Proteus mirabilis
  MIC: > 64 µg/mL
Klebsiella pneumoniae [9]
  MIC: > 64 µg/mL
Pseudomonas aeruginosa [10]
  MIC: > 64 µg/mL
Escherichia coli [11]
  MIC: > 64 µg/mL
Serratia marcescens
  MIC: > 64 µg/mL
Enterococcus faecium [12]
  Activity: Active
Klebsiella pneumoniae [13]
  MIC: > 64 µg/mL
HeLa
  IC50: > 10 µM
Escherichia coli [14]
  MIC: > 64 µg/mL
Citrobacter freundii
  MIC: > 64 µg/mL
Enterococcus faecium [15]
  Activity: Active
Proteus vulgaris
  MIC: > 64 µg/mL
[16]
  MIC: > 64 µg/mL
Klebsiella pneumoniae [17]
  MIC: > 64 µg/mL
Pseudomonas aeruginosa [18]
  MIC: > 64 µg/mL
Enterococcus faecalis [19]
  Activity: Active
Klebsiella aerogenes
  MIC: > 64 µg/mL
Pseudomonas aeruginosa [20]
  MIC: > 64 µg/mL
Enterococcus faecalis [21]
  Activity: Active
